Data published in ChEMBL document CHEMBL3112482, “Nonclassical antifolates, part 5. Benzodiazepine analogs as a new class of DHFR inhibitors: synthesis, antitumor testing and molecular modeling study” (Eur J Med Chem, 2014).

Legend:
MDA-MB-435 = experiment: Growth inhibition of human MDA-MB-435 cells at 10 uM after 48 hrs; type: functional; settings: MDA-MB-435, 48 h, read-out: GI
Outline: (§1)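 Single-dose primary screen in the NCI 60 human tumour cell line panel, run at the NCI facility. The panel covers nine subpanels: leukaemia, non-small cell lung, colon, CNS, melanoma, ovarian, renal, prostate and breast. Read-out was percent growth of treated cells, shown as a mean graph and reported as percent growth inhibition.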

M14 = experiment: Growth inhibition of human M14 cells at 10 uM after 48 hrs; type: functional; settings: M14, 48 h, read-out: GI; outline: as §1
SNB-75 = experiment: Growth inhibition of human SNB75 cells at 10 uM after 48 hrs; type: functional; settings: SNB-75, 48 h, read-out: GI
Outline: (§2)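 NCI 60-cell-line disease-oriented human tumor panel, single-dose primary screen at 10 µM. Data given as mean-graph percent growth of treated cells, reported as percent growth inhibition (GI %).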

SNB-19 = experiment: Growth inhibition of human SNB19 cells at 10 uM after 48 hrs; type: functional; settings: SNB-19, 48 h, read-out: GI; outline: as §2
[1] = Growth inhibition of human SF539 cells at 10 uM after 48 hrs; type: functional; settings: SF-539, 48 h, read-out: GI; outline: as §2
SF-268 = experiment: Growth inhibition of human SF268 cells at 10 uM after 48 hrs; type: functional; settings: SF-268, 48 h, read-out: GI; outline: as §2
SW-620 = experiment: Growth inhibition of human SW620 cells at 10 uM after 48 hrs; type: functional; settings: SW-620, 48 h, read-out: GI; outline: as §2
COLO 205 = experiment: Growth inhibition of human COLO205 cells at 10 uM after 48 hrs; type: functional; settings: COLO 205, 48 h, read-out: GI; outline: as §1
NCI-H522 = experiment: Growth inhibition of human NCI-H522 cells at 10 uM after 48 hrs; type: functional; settings: NCI-H522, 48 h, read-out: GI; outline: as §1
NCI-H322M = experiment: Growth inhibition of human NCI-H322M cells at 10 uM after 48 hrs; type: functional; settings: read-out: GI; outline: as §1
NCI-H23 = experiment: Growth inhibition of human NCI-H23 cells at 10 uM after 48 hrs; type: functional; settings: NCI-H23, 48 h, read-out: GI; outline: as §1
[2] = Growth inhibition of human EKVX cells at 10 uM after 48 hrs; type: functional; settings: read-out: GI; outline: as §1
SR = experiment: Growth inhibition of human SR cells at 10 uM after 48 hrs; type: functional; settings: read-out: GI; outline: as §2
K562 = experiment: Growth inhibition of human K562 cells at 10 uM after 48 hrs; type: functional; settings: K562, 48 h, read-out: GI; outline: as §1
MOLT-4 = experiment: Growth inhibition of human MOLT4 cells at 10 uM after 48 hrs; type: functional; settings: MOLT-4, 48 h, read-out: GI; outline: as §1
CCRF-CEM = experiment: Growth inhibition of human CCRF-CEM cells at 10 uM after 48 hrs; type: functional; settings: read-out: GI; outline: as §1
Dihydrofolate reductase = target: T1, Dihydrofolate reductase (Bos taurus, UniProt P00376); experiment: Inhibition of bovine liver DHFR measured for every 1 min of 10 mins
T1 sequence (P00376 whole entry): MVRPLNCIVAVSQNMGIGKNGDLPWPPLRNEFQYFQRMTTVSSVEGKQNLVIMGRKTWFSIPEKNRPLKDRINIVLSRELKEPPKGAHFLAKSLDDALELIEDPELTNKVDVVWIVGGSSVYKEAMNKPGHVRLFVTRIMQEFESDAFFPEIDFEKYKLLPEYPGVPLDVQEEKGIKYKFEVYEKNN

[3] = Cytotoxicity against human breast cancer cells at 10 uM after 48 hrs; type: functional; settings: Cancer cell lines; outline: as §1
[4] = Cytotoxicity against human prostate cancer cells at 10 uM after 48 hrs; type: functional; settings: Cancer cell lines
[5] = Cytotoxicity against human renal cancer cells at 10 uM after 48 hrs; type: functional; settings: Cancer cell lines
[6] = Cytotoxicity against human CNS cancer cells at 10 uM after 48 hrs; type: functional; settings: Cancer cell lines
[7] = Cytotoxicity against human colon cancer cells at 10 uM after 48 hrs; type: functional; settings: Cancer cell lines; outline: as §1
T47D = experiment: Growth inhibition of human T47D cells at 10 uM after 48 hrs; type: functional; settings: read-out: GI; outline: as §2
[8] = Growth inhibition of human Hs 578T cells at 10 uM after 48 hrs; type: functional; settings: read-out: GI; outline: as §1
MCF7 = experiment: Growth inhibition of human MCF7 cells at 10 uM after 48 hrs; type: functional; settings: MCF7, 48 h, read-out: GI; outline: as §1
MDA-MB-231 = experiment: Growth inhibition of human MDA-MB-231 cells at 10 uM after 48 hrs; type: functional; settings: MDA-MB-231, 48 h, read-out: GI; outline: as §1
DU-145 = experiment: Growth inhibition of human DU145 cells at 10 uM after 48 hrs; type: functional; settings: DU-145, 48 h, read-out: GI; outline: as §1
PC-3 = experiment: Growth inhibition of human PC3 cells at 10 uM after 48 hrs; type: functional; settings: PC-3, 48 h, read-out: GI; outline: as §1
TK-10 = experiment: Growth inhibition of human TK10 cells at 10 uM after 48 hrs; type: functional; settings: TK-10, 48 h, read-out: GI; outline: as §2
[9] = Growth inhibition of human UO31 cells at 10 uM after 48 hrs; type: functional; settings: UO-31, 48 h, read-out: GI; outline: as §2
CAKI-1 = experiment: Growth inhibition of human CAKI-1 cells at 10 uM after 48 hrs; type: functional; settings: CAKI-1, 48 h, read-out: GI; outline: as §1
[10] = Growth inhibition of human RXF393 cells at 10 uM after 48 hrs; type: functional; settings: RXF 393, 48 h, read-out: GI; outline: as §1
A498 = experiment: Growth inhibition of human A498 cells at 10 uM after 48 hrs; type: functional; settings: A498, 48 h, read-out: GI; outline: as §1
SK-OV-3 = experiment: Growth inhibition of human SKOV3 cells at 10 uM after 48 hrs; type: functional; settings: SK-OV-3, 48 h, read-out: GI; outline: as §2
[11] = Growth inhibition of human NCI-ADR-RES cells at 10 uM after 48 hrs; type: functional; settings: read-out: GI; outline: as §1
OVCAR-8 = experiment: Growth inhibition of human OVCAR8 cells at 10 uM after 48 hrs; type: functional; settings: OVCAR-8, 48 h, read-out: GI; outline: as §1
[12] = Growth inhibition of human OVCAR5 cells at 10 uM after 48 hrs; type: functional; settings: OVCAR-5, 48 h, read-out: GI; outline: as §1
[13] = Growth inhibition of human OVCAR4 cells at 10 uM after 48 hrs; type: functional; settings: OVCAR-4, 48 h, read-out: GI; outline: as §1
[14] = Growth inhibition of human UACC257 cells at 10 uM after 48 hrs; type: functional; settings: UACC-257, 48 h, read-out: GI; outline: as §2
SK-MEL-28 = experiment: Growth inhibition of human SK-MEL-28 cells at 10 uM after 48 hrs; type: functional; settings: SK-MEL-28, 48 h, read-out: GI; outline: as §2
SK-MEL-2 = experiment: Growth inhibition of human SK-MEL-2 cells at 10 uM after 48 hrs; type: functional; settings: SK-MEL-2, 48 h, read-out: GI; outline: as §2
[15] = read-out: LC50 (the source's name)

`COc1ccc(/C=C2\CCCc3c2nc(N)nc3-c2ccc(OC)c(OC)c2)cc1OC` gave an inhibition of growth at 10 µM (MDA-MB-435) of 69.2%, an inhibition of growth at 10 µM (M14) of 42.7% and an inhibition of growth at 10 µM (SNB-75) of 36.1%. It also gave an inhibition of growth at 10 µM (SNB-19) of under 30%, an inhibition of growth at 10 µM [1] of under 30% and an inhibition of growth at 10 µM (SF-268) of 36.2%. The inhibition of growth at 10 µM (SW-620) was 59.3%, the inhibition of growth at 10 µM (COLO 205) was 54% and the inhibition of growth at 10 µM (NCI-H522) was 83.3%. The inhibition of growth at 10 µM (NCI-H322M) was under 30%, the inhibition of growth at 10 µM (NCI-H23) was 50.7% and the inhibition of growth at 10 µM [2] was under 30%. For the same molecule, the inhibition of growth at 10 µM (SR) was 71.9%, the inhibition of growth at 10 µM (K562) was 44% and the inhibition of growth at 10 µM (MOLT-4) was 46.9%. For the same molecule, the inhibition of growth at 10 µM (CCRF-CEM) was 84.7%, the IC50 (Dihydrofolate reductase) was 14 µM and the GI50 [3] was 3.9 µM. It also gave an LC50 (concentration killing 50% of cells) [3] of over 100 µM, a TGI [3] of 87.3 µM and a GI50 [4] of 5.1 µM. It also gave an LC50 [4] of over 100 µM, a TGI [4] of over 100 µM and a CC50 [5] of 93.6 µM. For the same molecule, the GI50 [5] was 7.8 µM, the TGI [5] was 66.7 µM and the GI50 [6] was 26.7 µM. It also gave a TGI [6] of 85.7 µM, a CC50 [6, 15] of over 100 µM and a GI50 [7] of 17.4 µM. For the same molecule, the TGI [7] was 75.8 µM, the CC50 [7, 15] was 89.8 µM and the inhibition of growth at 10 µM (T47D) was under 30%. The inhibition of growth at 10 µM [8] was under 30%, the inhibition of growth at 10 µM (MCF7) was 72.4% and the inhibition of growth at 10 µM (MDA-MB-231) was under 30%. The inhibition of growth at 10 µM (DU-145) was under 30%, the inhibition of growth at 10 µM (PC-3) was 38.5% and the inhibition of growth at 10 µM (TK-10) was under 30%. The inhibition of growth at 10 µM [9] was 37.1%, the inhibition of growth at 10 µM (CAKI-1) was 44.2% and the inhibition of growth at 10 µM [10] was 79.1%. For the same molecule, the inhibition of growth at 10 µM (A498) was under 30%, the inhibition of growth at 10 µM (SK-OV-3) was 55.9% and the inhibition of growth at 10 µM [11] was 74.9%. For the same molecule, the inhibition of growth at 10 µM (OVCAR-8) was 89.4%, the inhibition of growth at 10 µM [12] was under 30% and the inhibition of growth at 10 µM [13] was 46.7%. The inhibition of growth at 10 µM [14] was 53.8%, the inhibition of growth at 10 µM (SK-MEL-28) was 34.7% and the inhibition of growth at 10 µM (SK-MEL-2) was 43.2%.
